# Target: Nitric oxide synthase 1 (Homo sapiens, UniProt P29475)
# Assay: Inhibition of human neuronal NOS activity
# Nitric oxide synthase 1 (Homo sapiens, UniProt P29475), sequence (P29475 whole entry): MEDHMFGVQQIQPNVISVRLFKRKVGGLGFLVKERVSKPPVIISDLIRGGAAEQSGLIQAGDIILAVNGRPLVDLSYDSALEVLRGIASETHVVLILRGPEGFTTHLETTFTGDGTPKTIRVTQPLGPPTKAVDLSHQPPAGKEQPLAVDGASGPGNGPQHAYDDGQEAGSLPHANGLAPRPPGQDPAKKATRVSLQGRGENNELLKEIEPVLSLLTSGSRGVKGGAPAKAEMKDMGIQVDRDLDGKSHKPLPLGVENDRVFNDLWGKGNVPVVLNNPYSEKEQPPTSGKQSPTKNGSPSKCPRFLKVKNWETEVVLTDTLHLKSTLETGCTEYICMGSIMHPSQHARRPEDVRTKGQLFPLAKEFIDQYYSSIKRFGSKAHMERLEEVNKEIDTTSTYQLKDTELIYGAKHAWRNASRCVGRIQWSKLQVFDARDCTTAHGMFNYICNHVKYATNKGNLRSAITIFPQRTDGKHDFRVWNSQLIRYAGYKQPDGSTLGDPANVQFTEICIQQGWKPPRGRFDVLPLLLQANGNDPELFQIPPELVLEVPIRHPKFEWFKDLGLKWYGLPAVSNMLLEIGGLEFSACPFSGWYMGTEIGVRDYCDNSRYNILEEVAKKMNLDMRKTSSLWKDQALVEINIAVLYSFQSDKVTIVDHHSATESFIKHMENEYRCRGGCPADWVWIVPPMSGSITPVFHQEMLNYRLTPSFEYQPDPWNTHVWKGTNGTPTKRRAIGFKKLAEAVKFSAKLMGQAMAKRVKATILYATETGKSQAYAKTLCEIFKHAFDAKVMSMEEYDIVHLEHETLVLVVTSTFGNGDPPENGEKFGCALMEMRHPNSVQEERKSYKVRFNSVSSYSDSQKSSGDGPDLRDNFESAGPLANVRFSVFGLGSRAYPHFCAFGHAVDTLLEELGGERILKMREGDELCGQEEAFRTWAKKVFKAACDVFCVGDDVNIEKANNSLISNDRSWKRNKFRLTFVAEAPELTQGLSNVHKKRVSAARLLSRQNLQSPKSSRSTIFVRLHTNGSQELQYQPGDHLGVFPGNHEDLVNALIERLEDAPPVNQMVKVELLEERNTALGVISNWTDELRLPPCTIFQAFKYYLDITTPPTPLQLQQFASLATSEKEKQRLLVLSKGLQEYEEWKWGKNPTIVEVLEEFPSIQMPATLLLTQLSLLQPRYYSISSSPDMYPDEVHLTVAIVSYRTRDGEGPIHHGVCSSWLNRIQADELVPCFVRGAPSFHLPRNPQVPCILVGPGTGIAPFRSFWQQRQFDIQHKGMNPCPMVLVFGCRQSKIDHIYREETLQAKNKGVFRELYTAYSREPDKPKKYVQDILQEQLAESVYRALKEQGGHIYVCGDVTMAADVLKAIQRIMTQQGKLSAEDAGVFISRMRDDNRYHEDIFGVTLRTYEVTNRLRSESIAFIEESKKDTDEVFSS
row,Structure (SMILES),IC50 [µM]
1,N=C(Nc1ccc2nc(NC3CCN(Cc4ccc(C(=O)O)cc4)CC3)sc2c1)c1cccs1,5.1
2,NC(=Nc1ccc2nc(NC3CCN(CCc4cnc[nH]4)CC3)sc2c1)c1cccs1,0.3
3,N=C(Nc1ccc2sc(NCCN3CCOCC3)nc2c1)c1cccs1,1.3
4,N=C(Nc1ccc2nc(NC3CCN(Cc4ccc(F)cc4)CC3)sc2c1)c1cccs1,0.2
5,N=C(Nc1ccc2sc(NCCc3ccccn3)nc2c1)c1cccs1,1.1
6,N=C(Nc1ccc2nc(N)sc2c1)c1cccs1,0.2
7,N=C(Nc1ccc2sc(NC3CCN(Cc4ccc(F)cc4)CC3)nc2c1)c1cccs1,0.8
8,COc1ccc(CN2CCC(Nc3nc4ccc(N=C(N)c5cccs5)cc4s3)CC2)cc1,0.2
9,CN1CCCC1CCNc1nc2cc(NC(=N)c3cccs3)ccc2s1 (racemic),0.03
10,NC(=Nc1ccc2sc(NC3CCN(Cc4ccccc4)CC3)nc2c1)c1cccs1,0.4
11,COc1cccc(CN2CCC(Nc3nc4ccc(N=C(N)c5cccs5)cc4s3)CC2)c1,0.1
12,CCSC(=N)Nc1ccc2nc(N)sc2c1,1.4
13,COC(=O)c1ccc(CN2CCC(Nc3nc4ccc(N=C(N)c5cccs5)cc4s3)CC2)cc1,0.3

# Target: Nitric oxide synthase 1 (Rattus norvegicus, UniProt P29476)
# Assay: Inhibition of rat neuronal NOS activity
# Nitric oxide synthase 1 (Rattus norvegicus, UniProt P29476), sequence (P29476 whole entry): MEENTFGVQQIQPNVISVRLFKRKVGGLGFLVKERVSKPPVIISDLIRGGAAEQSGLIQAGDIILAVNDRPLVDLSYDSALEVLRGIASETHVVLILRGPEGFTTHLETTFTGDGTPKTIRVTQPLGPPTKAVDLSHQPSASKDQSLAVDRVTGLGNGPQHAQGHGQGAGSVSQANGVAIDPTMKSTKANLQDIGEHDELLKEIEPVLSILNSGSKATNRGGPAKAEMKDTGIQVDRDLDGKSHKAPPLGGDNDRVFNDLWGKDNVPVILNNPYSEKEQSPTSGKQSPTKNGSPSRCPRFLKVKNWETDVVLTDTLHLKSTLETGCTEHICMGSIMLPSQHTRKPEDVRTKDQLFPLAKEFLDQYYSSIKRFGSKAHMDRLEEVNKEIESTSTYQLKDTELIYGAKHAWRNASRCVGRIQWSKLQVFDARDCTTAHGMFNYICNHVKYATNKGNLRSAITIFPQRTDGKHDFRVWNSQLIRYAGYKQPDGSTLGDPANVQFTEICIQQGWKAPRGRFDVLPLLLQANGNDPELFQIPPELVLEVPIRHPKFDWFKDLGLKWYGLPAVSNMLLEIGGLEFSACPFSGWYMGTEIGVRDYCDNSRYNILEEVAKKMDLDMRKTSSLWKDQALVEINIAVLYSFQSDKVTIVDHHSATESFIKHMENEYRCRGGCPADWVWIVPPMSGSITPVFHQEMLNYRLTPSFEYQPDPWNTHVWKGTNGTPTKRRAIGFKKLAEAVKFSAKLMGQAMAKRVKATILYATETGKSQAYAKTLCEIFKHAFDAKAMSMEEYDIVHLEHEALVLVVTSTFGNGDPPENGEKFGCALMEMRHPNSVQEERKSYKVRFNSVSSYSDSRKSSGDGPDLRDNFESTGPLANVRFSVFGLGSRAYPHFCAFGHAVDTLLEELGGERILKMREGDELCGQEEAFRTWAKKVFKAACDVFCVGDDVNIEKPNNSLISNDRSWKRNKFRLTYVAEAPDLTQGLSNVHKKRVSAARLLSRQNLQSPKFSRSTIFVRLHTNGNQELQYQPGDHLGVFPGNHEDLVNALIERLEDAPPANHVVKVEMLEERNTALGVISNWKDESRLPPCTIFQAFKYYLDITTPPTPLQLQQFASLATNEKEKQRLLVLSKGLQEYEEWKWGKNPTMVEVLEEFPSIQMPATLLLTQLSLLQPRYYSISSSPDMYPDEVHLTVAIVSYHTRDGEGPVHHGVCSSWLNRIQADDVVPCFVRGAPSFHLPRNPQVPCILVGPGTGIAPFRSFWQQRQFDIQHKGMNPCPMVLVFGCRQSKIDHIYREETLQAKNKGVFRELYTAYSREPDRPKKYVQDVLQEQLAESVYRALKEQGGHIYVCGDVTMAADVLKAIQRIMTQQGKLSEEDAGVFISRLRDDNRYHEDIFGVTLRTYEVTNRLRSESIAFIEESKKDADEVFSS
row,Structure (SMILES),IC50 [µM]
1,NC(=Nc1ccc2nc(NC3CCN(CCc4cnc[nH]4)CC3)sc2c1)c1cccs1,4.8
2,COc1cccc(CN2CCC(Nc3nc4ccc(N=C(N)c5cccs5)cc4s3)CC2)c1,6.7

# Target: Nitric oxide synthase, inducible (Rattus norvegicus, UniProt Q06518)
# Assay: Inhibition of rat inducible NOS activity
# Summary of the method: (§1)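 Rat NOS isoform activity read out as conversion of radiolabelled L-arginine to L-citrulline. Percent inhibition was measured in duplicate at 8–12 concentrations to give IC₅₀.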
row,Structure (SMILES),IC50 [µM]
1,NC(=Nc1ccc2nc(NC3CCN(CCc4cnc[nH]4)CC3)sc2c1)c1cccs1,26
2,COc1cccc(CN2CCC(Nc3nc4ccc(N=C(N)c5cccs5)cc4s3)CC2)c1,19

# Target: T1, Nitric oxide synthase 3 (Homo sapiens, UniProt P29474)
# T1 sequence (P29474 whole entry): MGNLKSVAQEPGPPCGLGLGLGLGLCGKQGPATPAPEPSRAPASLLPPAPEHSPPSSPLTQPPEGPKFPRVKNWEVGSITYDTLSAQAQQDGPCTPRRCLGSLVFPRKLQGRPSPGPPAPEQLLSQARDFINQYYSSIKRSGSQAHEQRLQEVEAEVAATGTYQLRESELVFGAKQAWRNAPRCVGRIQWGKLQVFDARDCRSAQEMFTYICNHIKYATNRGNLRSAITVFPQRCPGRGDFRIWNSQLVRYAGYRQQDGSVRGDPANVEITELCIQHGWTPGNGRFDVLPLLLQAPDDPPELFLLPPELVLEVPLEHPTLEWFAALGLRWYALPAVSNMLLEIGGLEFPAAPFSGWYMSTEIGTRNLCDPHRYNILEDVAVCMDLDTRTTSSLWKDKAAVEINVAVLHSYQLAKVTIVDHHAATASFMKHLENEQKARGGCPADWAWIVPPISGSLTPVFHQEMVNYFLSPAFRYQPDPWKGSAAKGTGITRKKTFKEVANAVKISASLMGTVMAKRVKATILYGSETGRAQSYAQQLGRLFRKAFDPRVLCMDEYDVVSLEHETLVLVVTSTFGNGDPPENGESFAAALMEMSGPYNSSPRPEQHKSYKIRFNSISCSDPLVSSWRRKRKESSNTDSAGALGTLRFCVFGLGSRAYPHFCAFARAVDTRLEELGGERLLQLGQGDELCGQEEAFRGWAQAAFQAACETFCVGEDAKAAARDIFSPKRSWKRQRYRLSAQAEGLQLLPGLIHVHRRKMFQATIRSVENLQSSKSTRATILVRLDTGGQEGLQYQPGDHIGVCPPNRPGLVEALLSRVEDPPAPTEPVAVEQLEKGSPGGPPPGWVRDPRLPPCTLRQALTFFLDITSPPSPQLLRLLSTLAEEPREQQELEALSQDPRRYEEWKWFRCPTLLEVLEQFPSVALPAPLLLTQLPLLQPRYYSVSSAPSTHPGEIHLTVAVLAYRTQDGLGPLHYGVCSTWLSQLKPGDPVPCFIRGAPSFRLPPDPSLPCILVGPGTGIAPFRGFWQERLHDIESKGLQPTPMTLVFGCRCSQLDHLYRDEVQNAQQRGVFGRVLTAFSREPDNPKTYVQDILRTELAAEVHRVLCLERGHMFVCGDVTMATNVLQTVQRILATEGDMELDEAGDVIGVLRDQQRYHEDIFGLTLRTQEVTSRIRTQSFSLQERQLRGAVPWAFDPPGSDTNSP
# Assay: Inhibition of human endothelial NOS activity
# Summary of the method: (§2)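 Human NOS isoform activity read out as conversion of [³H]L-arginine to [³H]L-citrulline. Percent inhibition was measured at 8–12 inhibitor concentrations to derive IC₅₀.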
row,Structure (SMILES),IC50 [µM]
1,N=C(Nc1ccc2nc(NC3CCN(Cc4ccc(C(=O)O)cc4)CC3)sc2c1)c1cccs1,59
2,NC(=Nc1ccc2nc(NC3CCN(CCc4cnc[nH]4)CC3)sc2c1)c1cccs1,0.7
3,N=C(Nc1ccc2sc(NCCN3CCOCC3)nc2c1)c1cccs1,12
4,N=C(Nc1ccc2nc(NC3CCN(Cc4ccc(F)cc4)CC3)sc2c1)c1cccs1,8
5,N=C(Nc1ccc2sc(NCCc3ccccn3)nc2c1)c1cccs1,6
6,N=C(Nc1ccc2nc(N)sc2c1)c1cccs1,2.9
7,N=C(Nc1ccc2sc(NC3CCN(Cc4ccc(F)cc4)CC3)nc2c1)c1cccs1,13
8,COc1ccc(CN2CCC(Nc3nc4ccc(N=C(N)c5cccs5)cc4s3)CC2)cc1,5.7
9,CN1CCCC1CCNc1nc2cc(NC(=N)c3cccs3)ccc2s1 (racemic),1.6
10,NC(=Nc1ccc2sc(NC3CCN(Cc4ccccc4)CC3)nc2c1)c1cccs1,16
11,COc1cccc(CN2CCC(Nc3nc4ccc(N=C(N)c5cccs5)cc4s3)CC2)c1,3.8
12,CCSC(=N)Nc1ccc2nc(N)sc2c1,9.2
13,COC(=O)c1ccc(CN2CCC(Nc3nc4ccc(N=C(N)c5cccs5)cc4s3)CC2)cc1,5.2

# Target: T2, Nitric oxide synthase 3 (Rattus norvegicus, UniProt Q62600)
# T2 sequence (Q62600 whole entry): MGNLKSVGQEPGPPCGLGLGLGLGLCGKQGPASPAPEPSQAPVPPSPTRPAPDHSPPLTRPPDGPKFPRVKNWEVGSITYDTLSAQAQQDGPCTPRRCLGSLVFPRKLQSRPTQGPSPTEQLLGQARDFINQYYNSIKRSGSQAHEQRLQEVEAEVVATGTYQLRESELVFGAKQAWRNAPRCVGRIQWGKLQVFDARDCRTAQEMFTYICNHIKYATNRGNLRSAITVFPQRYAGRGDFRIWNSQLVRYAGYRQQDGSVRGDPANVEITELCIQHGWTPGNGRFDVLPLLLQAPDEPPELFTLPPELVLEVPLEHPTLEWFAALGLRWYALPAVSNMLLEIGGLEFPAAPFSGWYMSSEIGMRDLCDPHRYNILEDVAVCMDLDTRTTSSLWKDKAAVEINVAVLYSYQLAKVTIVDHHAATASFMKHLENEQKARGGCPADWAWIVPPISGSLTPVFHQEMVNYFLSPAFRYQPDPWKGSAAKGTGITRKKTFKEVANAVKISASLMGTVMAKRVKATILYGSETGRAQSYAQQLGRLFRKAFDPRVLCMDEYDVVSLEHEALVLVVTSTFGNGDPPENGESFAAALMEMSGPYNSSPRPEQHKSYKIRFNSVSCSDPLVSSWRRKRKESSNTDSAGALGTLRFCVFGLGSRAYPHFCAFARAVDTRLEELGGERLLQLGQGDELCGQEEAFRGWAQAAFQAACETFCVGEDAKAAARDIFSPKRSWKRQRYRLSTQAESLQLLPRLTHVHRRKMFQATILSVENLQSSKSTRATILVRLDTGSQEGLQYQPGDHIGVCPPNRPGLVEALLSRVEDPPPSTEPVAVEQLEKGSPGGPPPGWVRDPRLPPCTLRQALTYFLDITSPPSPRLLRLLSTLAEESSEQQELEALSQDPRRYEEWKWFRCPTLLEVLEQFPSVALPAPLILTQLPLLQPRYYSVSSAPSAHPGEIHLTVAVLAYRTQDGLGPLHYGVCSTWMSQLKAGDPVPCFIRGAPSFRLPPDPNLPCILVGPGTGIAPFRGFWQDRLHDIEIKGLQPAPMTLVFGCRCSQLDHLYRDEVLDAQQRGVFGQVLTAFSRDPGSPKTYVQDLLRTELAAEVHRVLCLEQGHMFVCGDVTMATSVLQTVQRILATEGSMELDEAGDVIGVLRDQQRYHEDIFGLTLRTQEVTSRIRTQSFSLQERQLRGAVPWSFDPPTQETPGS
# Assay: Inhibition of rat endothelial NOS activity
# Summary of the method: as §1
row,Structure (SMILES),IC50 [µM]
1,NC(=Nc1ccc2nc(NC3CCN(CCc4cnc[nH]4)CC3)sc2c1)c1cccs1,4.6
2,COc1cccc(CN2CCC(Nc3nc4ccc(N=C(N)c5cccs5)cc4s3)CC2)c1,1.3

# Species on record: Homo sapiens
# Assay: Selectivity for human nNOS over human eNOS
# Summary of the method: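 Ratio of human eNOS IC₅₀ to human nNOS IC₅₀. Each IC₅₀ comes from radiolabelled arginine-to-citrulline conversion, with percent inhibition at 8–12 concentrations.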
row,Structure (SMILES),Ratio IC50
1,N=C(Nc1ccc2nc(NC3CCN(Cc4ccc(C(=O)O)cc4)CC3)sc2c1)c1cccs1,12
2,N=C(Nc1ccc2sc(NCCN3CCOCC3)nc2c1)c1cccs1,9
3,N=C(Nc1ccc2nc(NC3CCN(Cc4ccc(F)cc4)CC3)sc2c1)c1cccs1,40
4,N=C(Nc1ccc2sc(NCCc3ccccn3)nc2c1)c1cccs1,5
5,N=C(Nc1ccc2nc(N)sc2c1)c1cccs1,18
6,N=C(Nc1ccc2sc(NC3CCN(Cc4ccc(F)cc4)CC3)nc2c1)c1cccs1,16
7,CN1CCCC1CCNc1nc2cc(NC(=N)c3cccs3)ccc2s1 (racemic),53
8,CCSC(=N)Nc1ccc2nc(N)sc2c1,7

# Target: Nitric oxide synthase, inducible (Homo sapiens, UniProt P35228)
# Assay: Inhibition of human inducible NOS activity
# Summary of the method: as §2
# Nitric oxide synthase, inducible (Homo sapiens, UniProt P35228), sequence (P35228 whole entry): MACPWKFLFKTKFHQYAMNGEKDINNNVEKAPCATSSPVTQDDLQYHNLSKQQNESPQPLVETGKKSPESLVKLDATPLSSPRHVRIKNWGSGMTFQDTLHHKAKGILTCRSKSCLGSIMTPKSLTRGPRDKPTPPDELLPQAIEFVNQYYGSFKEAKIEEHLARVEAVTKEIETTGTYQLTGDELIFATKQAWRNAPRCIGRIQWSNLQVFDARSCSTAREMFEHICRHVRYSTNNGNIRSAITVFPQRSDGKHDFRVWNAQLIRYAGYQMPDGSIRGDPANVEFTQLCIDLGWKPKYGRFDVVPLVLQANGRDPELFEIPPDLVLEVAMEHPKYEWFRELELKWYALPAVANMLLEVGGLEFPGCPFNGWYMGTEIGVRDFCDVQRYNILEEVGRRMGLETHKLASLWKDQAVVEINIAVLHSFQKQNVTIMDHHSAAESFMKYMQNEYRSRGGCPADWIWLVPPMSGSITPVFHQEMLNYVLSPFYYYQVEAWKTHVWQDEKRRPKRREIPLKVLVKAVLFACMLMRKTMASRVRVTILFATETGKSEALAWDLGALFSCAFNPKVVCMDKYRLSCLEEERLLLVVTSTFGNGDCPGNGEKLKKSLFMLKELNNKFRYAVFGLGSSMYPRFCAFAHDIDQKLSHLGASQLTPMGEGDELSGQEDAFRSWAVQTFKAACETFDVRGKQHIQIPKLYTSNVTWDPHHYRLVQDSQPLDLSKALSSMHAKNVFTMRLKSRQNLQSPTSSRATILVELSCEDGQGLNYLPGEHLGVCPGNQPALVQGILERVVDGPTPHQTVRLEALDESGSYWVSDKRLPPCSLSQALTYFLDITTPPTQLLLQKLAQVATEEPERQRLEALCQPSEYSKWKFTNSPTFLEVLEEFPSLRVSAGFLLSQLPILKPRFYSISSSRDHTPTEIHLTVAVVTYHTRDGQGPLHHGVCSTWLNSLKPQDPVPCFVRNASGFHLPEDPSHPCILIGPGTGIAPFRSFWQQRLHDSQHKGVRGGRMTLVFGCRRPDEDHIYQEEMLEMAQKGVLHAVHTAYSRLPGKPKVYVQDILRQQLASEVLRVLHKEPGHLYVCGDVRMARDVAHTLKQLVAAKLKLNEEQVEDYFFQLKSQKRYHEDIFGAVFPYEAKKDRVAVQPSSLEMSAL
row,Structure (SMILES),IC50 [µM]
1,N=C(Nc1ccc2nc(NC3CCN(Cc4ccc(C(=O)O)cc4)CC3)sc2c1)c1cccs1,> 100
2,NC(=Nc1ccc2nc(NC3CCN(CCc4cnc[nH]4)CC3)sc2c1)c1cccs1,6
3,N=C(Nc1ccc2sc(NCCN3CCOCC3)nc2c1)c1cccs1,141
4,N=C(Nc1ccc2nc(NC3CCN(Cc4ccc(F)cc4)CC3)sc2c1)c1cccs1,14
5,N=C(Nc1ccc2sc(NCCc3ccccn3)nc2c1)c1cccs1,139
6,N=C(Nc1ccc2nc(N)sc2c1)c1cccs1,25
7,N=C(Nc1ccc2sc(NC3CCN(Cc4ccc(F)cc4)CC3)nc2c1)c1cccs1,91
8,COc1ccc(CN2CCC(Nc3nc4ccc(N=C(N)c5cccs5)cc4s3)CC2)cc1,9
9,CN1CCCC1CCNc1nc2cc(NC(=N)c3cccs3)ccc2s1 (racemic),15
10,NC(=Nc1ccc2sc(NC3CCN(Cc4ccccc4)CC3)nc2c1)c1cccs1,48
11,COc1cccc(CN2CCC(Nc3nc4ccc(N=C(N)c5cccs5)cc4s3)CC2)c1,> 100
12,CCSC(=N)Nc1ccc2nc(N)sc2c1,46
13,COC(=O)c1ccc(CN2CCC(Nc3nc4ccc(N=C(N)c5cccs5)cc4s3)CC2)cc1,> 100

# Source: ChEMBL document CHEMBL1147215, “Novel 2-aminobenzothiazoles as selective neuronal nitric oxide synthase inhibitors” (Bioorg Med Chem Lett, 2007)
